This is an account of results in ChEMBL document CHEMBL4359878, “Discovery of 4-piperazinyl-2-aminopyrimidine derivatives as dual inhibitors of JAK2 and FLT3” (Eur J Med Chem, 2019).

Where only a bound is given, the exact number is not on record here.

For assay [1], the target named is T1, Tyrosine-protein kinase JAK2 (Homo sapiens, UniProt O60674). Briefly: Inhibition of N-terminal His-tagged human JAK2 catalytic domain (826 to 1132 resiudes) expressed in baculovirus expression system at 100 nM using FAM-labeled peptide as substrate preincubated for 10 mins followed by substrate addition measured after 1 hr in presence of ATP by mobility shift assay relative to control. The gist of the method: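 Single-concentration (100 nM) percent inhibition in the mobility-shift JAK2 assay. Enzyme was preincubated with compound for 10 min at room temperature in HEPES pH 7.5/Brij-35 buffer. FAM-peptide and ATP were then added and the reaction run for 1 h at 28 °C before EDTA stop. Inhibition = (max−conversion)/(max−min)×100. Each compound was tested at least twice and the values averaged.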

The target in assay [2] is Receptor-type tyrosine-protein kinase FLT3 (Homo sapiens) (UniProt P36888). To be noted: at 100 nM.
Assay [3] concerns the target T1, Tyrosine-protein kinase JAK2. Kind of assay: Inhibition of N-terminal His-tagged human JAK2 catalytic domain (826 to 1132 resiudes) expressed in baculovirus expression system using FAM-labeled peptide as substrate preincubated for 10 mins followed by substrate addition measured after 1 hr in presence of ATP by mobility shift assay. In short, it runs like this: (§1)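 Caliper mobility-shift assay with recombinant kinase in 50 mM HEPES pH 7.5, 0.0015% Brij-35. Compound was diluted from DMSO and preincubated with enzyme for 10 min at room temperature. FAM-labeled peptide plus ATP was then added and the reaction run for 1 h at 28 °C. It was stopped with an EDTA (50 mM) buffer. Conversion gave percent inhibition relative to max/min controls, and IC50 came from a four-parameter Hill fit. Duplicate wells were used.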

The subject of the next assay is HL-60. Briefly: Antiproliferative activity against human HL60 cells assessed as growth inhibition after 72 hrs by CCK-8 assay. In kind it is functional. Conditions: HL-60, 72 h. In short, it runs like this: (§2)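 CCK-8 viability readout. Cells were cultured in RPMI 1640 with 10% FBS and 1% penicillin/streptomycin and seeded at 3000 (HEL), 5000 (MV4-11) or 3000 (HL60) cells/well. Increasing compound concentrations were applied for 72 h, then CCK-8 was added for a further 3 h and absorbance read at 450 nm. Inhibition = (1−A_sample/A_control)×100, normalized to DMSO controls. Value is the mean of three independent measurements, obtained by curve fitting.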
On the technique in general: Tetrazolium assays rely on reduction of a dye to a coloured formazan, in cell work by metabolically active cells.

The subject of another assay is HEL. Kind of assay: Antiproliferative activity against human HEL cells assessed as growth inhibition after 72 hrs by CCK-8 assay. In kind it is functional. In short, it runs like this:
as §2

Another assay has as its system MV4-11. Kind of assay: Antiproliferative activity against human MV4-11 cells assessed as growth inhibition after 72 hrs by CCK-8 assay. The assay is classed as functional. To be noted: MV4-11, 72 h. The gist of the method: as §2
For assay [4], the target named is T2, Receptor-type tyrosine-protein kinase FLT3 (Homo sapiens, UniProt P36888).
T2 sequence (P36888 whole entry): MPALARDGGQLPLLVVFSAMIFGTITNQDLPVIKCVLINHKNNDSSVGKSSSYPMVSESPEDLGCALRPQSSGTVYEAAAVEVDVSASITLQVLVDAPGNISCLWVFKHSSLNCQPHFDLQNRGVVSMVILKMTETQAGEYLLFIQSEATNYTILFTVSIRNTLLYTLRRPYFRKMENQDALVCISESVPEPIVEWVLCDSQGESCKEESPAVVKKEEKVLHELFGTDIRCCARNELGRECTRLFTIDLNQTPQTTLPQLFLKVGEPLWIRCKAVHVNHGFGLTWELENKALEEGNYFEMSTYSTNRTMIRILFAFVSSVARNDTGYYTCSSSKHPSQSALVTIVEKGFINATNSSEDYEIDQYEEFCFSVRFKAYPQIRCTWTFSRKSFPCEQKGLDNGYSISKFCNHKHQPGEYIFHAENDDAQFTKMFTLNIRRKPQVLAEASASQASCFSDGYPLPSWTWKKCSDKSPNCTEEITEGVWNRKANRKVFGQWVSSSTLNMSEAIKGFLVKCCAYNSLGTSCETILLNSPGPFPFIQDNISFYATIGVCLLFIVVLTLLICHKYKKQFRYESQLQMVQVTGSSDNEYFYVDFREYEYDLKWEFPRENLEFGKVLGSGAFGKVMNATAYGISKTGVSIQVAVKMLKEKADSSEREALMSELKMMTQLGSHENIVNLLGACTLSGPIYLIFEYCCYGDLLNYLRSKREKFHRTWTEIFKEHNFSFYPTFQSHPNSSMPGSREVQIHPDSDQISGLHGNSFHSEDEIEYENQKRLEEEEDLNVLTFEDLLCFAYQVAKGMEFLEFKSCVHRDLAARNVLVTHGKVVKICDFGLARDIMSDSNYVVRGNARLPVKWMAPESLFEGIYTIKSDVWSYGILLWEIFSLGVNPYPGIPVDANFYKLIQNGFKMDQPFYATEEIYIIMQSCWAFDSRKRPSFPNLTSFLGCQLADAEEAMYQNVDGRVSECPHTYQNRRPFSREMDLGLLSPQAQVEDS
Briefly: Inhibition of N-terminal GST-tagged human FLT3 cytoplasmic domain (564 to 993 residues) expressed in baculovirus expression system musing FAM-labeled peptide as substrate preincubated for 10 mins followed by substrate addition measured after 1 hr in presence of ATP by mobility shift assay. The gist of the method:
as §1

T1 sequence (O60674 whole entry, the tested form may be a part): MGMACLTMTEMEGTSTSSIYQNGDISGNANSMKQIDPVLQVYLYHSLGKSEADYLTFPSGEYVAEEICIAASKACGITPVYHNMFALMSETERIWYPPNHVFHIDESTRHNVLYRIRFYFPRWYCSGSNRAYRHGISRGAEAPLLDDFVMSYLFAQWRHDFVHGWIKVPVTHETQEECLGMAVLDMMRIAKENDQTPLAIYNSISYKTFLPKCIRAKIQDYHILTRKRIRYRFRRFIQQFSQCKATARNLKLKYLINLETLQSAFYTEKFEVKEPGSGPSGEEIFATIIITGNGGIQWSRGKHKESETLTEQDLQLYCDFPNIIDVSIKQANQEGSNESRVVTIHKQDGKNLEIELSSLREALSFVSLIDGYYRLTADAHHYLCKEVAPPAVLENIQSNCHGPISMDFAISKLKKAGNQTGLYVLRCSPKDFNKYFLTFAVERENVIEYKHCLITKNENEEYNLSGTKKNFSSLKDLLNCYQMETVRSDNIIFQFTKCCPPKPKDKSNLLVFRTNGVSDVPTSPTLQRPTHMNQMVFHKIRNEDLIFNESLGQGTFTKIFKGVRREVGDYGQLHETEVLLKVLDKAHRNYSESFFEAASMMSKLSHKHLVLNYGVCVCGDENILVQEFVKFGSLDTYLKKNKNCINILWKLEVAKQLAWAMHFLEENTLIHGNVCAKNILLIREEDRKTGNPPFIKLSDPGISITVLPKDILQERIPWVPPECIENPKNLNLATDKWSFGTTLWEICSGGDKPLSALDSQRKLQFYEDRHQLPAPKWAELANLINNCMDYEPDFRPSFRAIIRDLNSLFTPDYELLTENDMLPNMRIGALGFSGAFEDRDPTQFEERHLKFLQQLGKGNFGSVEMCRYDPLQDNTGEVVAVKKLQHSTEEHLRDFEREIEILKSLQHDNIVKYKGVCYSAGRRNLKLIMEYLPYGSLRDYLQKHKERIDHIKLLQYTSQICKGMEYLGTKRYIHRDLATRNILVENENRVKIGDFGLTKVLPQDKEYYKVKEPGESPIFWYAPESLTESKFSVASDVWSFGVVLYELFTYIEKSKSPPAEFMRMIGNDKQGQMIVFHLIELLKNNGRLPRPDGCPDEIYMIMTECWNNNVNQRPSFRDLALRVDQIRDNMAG

As for `COC(=O)c1ccc(NC(=O)N2CCN(c3ccnc(Nc4ccc(N5CCOCC5)cc4)n3)CC2)cc1`, the inhibition (as a rule, the share of the control response that was lost under treatment) in assay [1] was found to be 64.4%; in assay [2], 62.8%.

Regarding `NC(=O)c1cccc(NC(=O)N2CCN(c3ccnc(Nc4ccc(N5CCOCC5)cc4)n3)CC2)c1`, the inhibition in assay [1] was 74%; in assay [2], 39.8%.

Regarding `NC(=O)c1ccc(NC(=O)N2CCN(c3ccnc(Nc4ccc(N5CCOCC5)cc4)n3)CC2)cc1`, the IC50 (commonly the concentration at which inhibition is half-maximal) in assay [3] turned out to be 11 nM; in assay [4], 21 nM. The GI50 with HL-60, in the assay on HEL and in the assay with MV4-11 was greater than 50 µM in each case. Further, the inhibition was determined as 86.3% in assay [1] and 81.1% in assay [2].

Regarding `CN1CCN(c2ccc(Nc3nccc(N4CCN(C(=O)Nc5ccc(S(N)(=O)=O)cc5)CC4)n3)cc2)CC1`, the 50% growth inhibitory concentration (GI50) – broadly, the concentration that inhibits growth by half – in the assay with HEL was greater than 50 µM. The inhibition in assay [1] was 76%; in assay [2], 86%.

Consider `N#Cc1ccc(NC(=O)N2CCN(c3ccnc(Nc4ccc(N5CCOCC5)cc4)n3)CC2)cc1`, for which the inhibition worked out at 78% in assay [1] and 70.8% in assay [2].

Regarding `CCc1ccc(NC(=O)N2CCN(c3ccnc(Nc4ccc(N5CCOCC5)cc4)n3)CC2)cc1`, the inhibition in assay [1] was found to be 53.3%; in assay [2], 27.4%.

Consider `O=C(Nc1ccccc1C(F)(F)F)N1CCN(c2ccnc(Nc3ccc(N4CCOCC4)cc3)n2)CC1`, for which the inhibition was 21.8% in assay [1] and 15% in assay [2].

Take `CN1CCN(c2ccc(Nc3nccc(N4CCN(C(=O)Nc5ccc(C(N)=O)cc5)CC4)n3)cc2)CC1`: in the assay with HEL, the 50% growth inhibitory concentration (GI50) was greater than 50 µM. For the same compound, the inhibition in assay [1] was determined as 84%; in assay [2], 85%.

Take `CC(=O)c1ccc(NC(=O)N2CCN(c3ccnc(Nc4ccc(OCCN5CCCC5)cc4)n3)CC2)cc1`: the GI50 in the assay on HEL came out at 30.3 µM. The results for the inhibition in assay [1] and in assay [2] were 45% and 69%, respectively.

As for `O=C(Nc1ccc(C(=O)N2CCOCC2)cc1)N1CCN(c2ccnc(Nc3ccc(N4CCOCC4)cc3)n2)CC1`, the inhibition was found to be 20% in assay [1] and 17.2% in assay [2].

For `COC(=O)CNC(=O)c1ccc(NC(=O)N2CCN(c3ccnc(Nc4ccc(N5CCOCC5)cc4)n3)CC2)cc1`, the inhibition in assay [1] turned out to be 40.6%; in assay [2], 33.1%.

Consider `N#Cc1cccc(NC(=O)N2CCN(c3ccnc(Nc4ccc(N5CCOCC5)cc4)n3)CC2)c1`, for which the values for the inhibition in assay [1] and in assay [2] were 8.1% and 15.9%, respectively.

Regarding `O=C(Nc1cccc(C(F)(F)F)c1)N1CCN(c2ccnc(Nc3ccc(N4CCOCC4)cc3)n2)CC1`, the inhibition in assay [1] worked out at 35.2%; in assay [2], 36.5%.

`CC(=O)c1ccc(NC(=O)N2CCN(c3ccnc(Nc4ccc(OCCN5CCOCC5)cc4)n3)CC2)cc1`: the concentration for 50% growth inhibition (GI50) in the assay with HEL came out at 8.9 µM. Also, the inhibition in assay [1] is 61.7%; in assay [2] it was 70.6%.

On to `CC(=O)c1ccc(NC(=O)N2CCN(c3ccnc(Nc4ccc(OCCCN5CCCC5)cc4)n3)CC2)cc1`, for which the IC50 in assay [3] stood at 65 nM; in assay [4], 13 nM. Also, the GI50 in the assay on HL-60 was found to be 29.4 µM; with HEL, 3.3 µM; in the assay on MV4-11, 11 µM. The inhibition in assay [1] was 60.7%; in assay [2] it was 83.2%.

On to `CC(=O)c1ccc(NC(=O)N2CCN(c3ccnc(Nc4ccc(OCCCN5CCOCC5)cc4)n3)CC2)cc1`, for which the GI50 in the assay on HEL came to 10.7 µM. In addition, the inhibition in assay [1] was determined as 60.9%; in assay [2] it was 70.9%.

With `COc1ccc(NC(=O)N2CCN(c3ccnc(Nc4ccc(N5CCOCC5)cc4)n3)CC2)cc1`, the inhibition turned out to be 48.7% in assay [1] and 21.7% in assay [2].

As for `NC(=O)c1ccc(NC(=O)N2CCN(c3ccnc(Nc4ccc(OCCN5CCCC5)cc4)n3)CC2)cc1`, the GI50 in the assay with HEL was greater than 50 µM. Besides, the inhibition is 53% in assay [1] and 74% in assay [2].

For the compound `CC(=O)c1ccc(NC(=O)N2CCN(c3ccnc(Nc4ccc(N5CCSCC5)cc4)n3)CC2)cc1`, the IC50 in assay [3] was found to be 29.8 nM; in assay [4], 40 nM. Further, the values for the GI50 with HL-60, in the assay on HEL and in the assay with MV4-11 were greater than 50 µM, 4.7 µM and 17.8 µM, respectively. In addition, the inhibition in assay [1] was 73.9%; in assay [2], 77.6%.

Turning to `CC(=O)c1ccccc1NC(=O)N1CCN(c2ccnc(Nc3ccc(N4CCOCC4)cc3)n2)CC1`, the inhibition in assay [1] was determined as 18.9%; in assay [2], 13.8%.

`O=C(Nc1ccc(F)cc1)N1CCN(c2ccnc(Nc3ccc(N4CCOCC4)cc3)n2)CC1`: the values for the inhibition in assay [1] and in assay [2] were 54.8% and 27.8%, respectively.

As for `CNC(=O)c1ccc(NC(=O)N2CCN(c3ccnc(Nc4ccc(N5CCOCC5)cc4)n3)CC2)cc1`, the inhibition is 68.1% in assay [1] and 35.8% in assay [2].

On to `CC(=O)c1cccc(NC(=O)N2CCN(c3ccnc(Nc4ccc(N5CCOCC5)cc4)n3)CC2)c1`, for which the inhibition in assay [1] was determined as 2%; in assay [2], 3.3%.

With `CS(=O)(=O)c1ccc(NC(=O)N2CCN(c3ccnc(Nc4ccc(N5CCOCC5)cc4)n3)CC2)cc1`, the inhibition was 75.8% in assay [1] and 53.9% in assay [2].

As to `CC(=O)c1ccc(NC(=O)N2CCN(c3ccnc(Nc4ccc(N5CCC(C)CC5)cc4)n3)CC2)cc1`, the GI50 with HEL was 26.4 µM. Moreover, the inhibition in assay [1] is 53%; in assay [2] it was 54%.

In the case of `NC(=O)c1ccccc1NC(=O)N1CCN(c2ccnc(Nc3ccc(N4CCOCC4)cc3)n2)CC1`, the inhibition in assay [1] came out at 9.5%; in assay [2], 12.5%.

Regarding `N#CCNC(=O)c1ccc(-c2ccnc(Nc3ccc(N4CCOCC4)cc3)n2)cc1`, the inhibition in assay [1] is 94.7%.

On to `CCN(CC)c1ccc(NC(=O)N2CCN(c3ccnc(Nc4ccc(N5CCOCC5)cc4)n3)CC2)cc1`, for which the inhibition in assay [1] stood at 41.2%; in assay [2], 0%.

For `O=C(Nc1ccc(C(F)(F)F)cc1)N1CCN(c2ccnc(Nc3ccc(N4CCOCC4)cc3)n2)CC1`, the inhibition in assay [1] is 35.2%; in assay [2], 36.5%.

`O=C(Nc1ccccc1)N1CCN(c2ccnc(Nc3ccc(N4CCOCC4)cc3)n2)CC1`: the inhibition in assay [1] is 53.7%; in assay [2], 27.8%.

Regarding `C1=N/C2=N/c3ccc(OCCN4CCCC4)c(c3)COC/C=C/COCc3cccc(c3)C(=C1)N2` [PACRITINIB], the GI50 in the assay on HL-60 turned out to be 1.4 µM; in the assay with HEL, 1.1 µM; with MV4-11, 1.6 µM. Moreover, in assay [1], the inhibition stood at 92%.

Turning to `O=C(Nc1ccc([N+](=O)[O-])cc1)N1CCN(c2ccnc(Nc3ccc(N4CCOCC4)cc3)n2)CC1`, the inhibition amounted to 79.3% in assay [1] and 84.4% in assay [2].

For `NS(=O)(=O)c1ccc(NC(=O)N2CCN(c3ccnc(Nc4ccc(OCCN5CCCC5)cc4)n3)CC2)cc1`, the GI50 with HEL is greater than 50 µM. Also, the values for the inhibition in assay [1] and in assay [2] were 59% and 82%, respectively.

Take `CC(C)Oc1ccc(NC(=O)N2CCN(c3ccnc(Nc4ccc(N5CCOCC5)cc4)n3)CC2)cc1`: the inhibition in assay [1] was determined as 11.1%; in assay [2], 22.9%.
